This experiment has as its target T1, 3-oxo-5-alpha-steroid 4-dehydrogenase 1 (Rattus norvegicus) (UniProt P24008).
T1 sequence (whole entry): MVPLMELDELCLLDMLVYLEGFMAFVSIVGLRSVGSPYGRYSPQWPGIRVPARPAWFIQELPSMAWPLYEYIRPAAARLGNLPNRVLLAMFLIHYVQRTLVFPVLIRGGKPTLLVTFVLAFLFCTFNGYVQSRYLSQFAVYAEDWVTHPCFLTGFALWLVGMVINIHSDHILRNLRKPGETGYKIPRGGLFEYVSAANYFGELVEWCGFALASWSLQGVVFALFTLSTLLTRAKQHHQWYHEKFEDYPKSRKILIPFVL
Kind of experiment: In vitro inhibitory activity against rat prostatic 5-alpha-reductase (150 ng/tube). Put shortly: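 Rat prostatic enzyme preparation incubated with radioactive T and excess NADPH in 0.21 mL medium; 150 ng steroid per incubation (approx. 2 μM). Read-out is percent prevention of [³H]T conversion to [³H]DHT vs. control incubation without inhibitor. Duplicate assays, progesterone (150 ng) or a reference azasteroid (25 ng) as positive controls; most values single, separate determinations, approximate.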

In general, inhibition refers to the drop in the measured response relative to a control, in per cent. Higher therefore signals a response far below the control.

`CC(=O)O[C@H]1CCC2C3CC[C@H]4NC(=O)CCCC4(C)C3CCC21C` (some centres not stated) yielded an inhibition of 94%.
The value for `CC(=O)O[C@H]1CCC2C3CC[C@H]4CNC(=O)CCC4(C)C3CCC21C` (some centres not stated) was 0%.
Turning to `CCN(CC)C(=O)C[C@H]1CC[C@H]2[C@@H]3CCC4N(C)C(=O)CC[C@]4(C)[C@H]3CC[C@]12C` (some centres not stated), the inhibition was 97%.
For `CC(C)N(C(=O)[C@H]1CC[C@H]2[C@@H]3CCC4N(C)C(=O)CC[C@]4(C)[C@H]3CC[C@]12C)C(C)C` (some centres not stated) the value was 100%; for `C[C@]12CCC(=O)NC1CC[C@@H]1[C@@H]2CC[C@@]2(C)[C@H]1CC[C@@]21CCCO1` (some centres not stated), 68%.
For `CC(=O)[C@H]1CC[C@H]2[C@@H]3CC[C@H]4CS(=O)(=O)C[C@]4(C)[C@H]3CC[C@]12C` (stereo in doubt; 43) the value was 13%; for `CN1C(=O)CCC2(C)C1=CCC1C2CCC2(C)C1CC[C@@H]2O` (some centres not stated), 36%.
For `CCN(CC)C(=O)[C@H]1CCC2C3CCC4N(C)C(=O)CC4(C)C3CCC21C` (some centres not stated) the value was 7%; for `CC12CCNC(=O)C1CCC1C2CCC2(C)C1CC[C@@H]2O` (some centres not stated), 0%.
As for `CCN(CC)C(=O)CCC(C)[C@H]1CC[C@H]2[C@@H]3CCC4N(C)C(=O)CC[C@]4(C)[C@H]3CC[C@]12C` (some centres not stated), the inhibition was 100%.
For `CCN(CC)C(=O)C(C)[C@H]1CC[C@H]2[C@@H]3CCC4N(C)C(=O)CC[C@]4(C)[C@H]3CC[C@]12C` (some centres not stated) the value was 83%; for `CN1C(=O)CCC2(C)C3CCC4(C)/C(=C/C(=O)O)CCC4C3CCC12` (configuration not stated), 92%; for `CN1C(=O)CCC2C3CCC4(C)C(CC[C@@H]4O)C3CCC21` (some centres not stated), 81%.
The value for `CCN(CC)C(=O)[C@H]1CCC2C3CCC4N(C)/C(=N\C)CCC4(C)C3CCC21C` (some centres not stated) was 49%; that for `CCCCCCCCNC(=O)[C@H]1CCC2C3CCC4N(C)C(=O)CCC4(C)C3CCC21C` (some centres not stated) was 100%.
For the compound `CC(=O)[C@H]1CC[C@H]2[C@@H]3CC[C@H]4CS(=O)(=O)C[C@]4(C)[C@H]3CC[C@]12C` (stereo in doubt; 44), the inhibition came to 13%.
The value for `CCN(CC)C(=O)[C@H]1CCC2C3CCC4N(CCO)C(=O)CCC4(C)C3CCC21C` (some centres not stated) was 0%; that for `CCN(CC)C(=O)[C@H]1CCC2C3CCC4N(C)C(=O)C5OC5C4(C)C3CCC21C` (some centres not stated) was 19%; that for `CCN(CC)C(=O)[C@H]1CCC2C3CCC4N(C)C(=N)CCC4(C)C3CCC21C` (some centres not stated) was 22%.
For `CC(O)[C@@]1(O)CC[C@H]2[C@@H]3CCC4N(C)C(=O)CC[C@]4(C)[C@H]3CC[C@@]21C` (some centres not stated) the value was 100%; for `CCN(CC)C(=O)[C@H]1CCC2C3CCC4N(C)C(=O)C(=O)CC4(C)C3CCC21C` (some centres not stated), 78%.
For `CCN(CC)C(=O)[C@H]1CC[C@H]2[C@@H]3CC[C@H]4N(C)C(=O)C=C[C@]4(C)[C@H]3CC[C@]12C` the value was 63%; for `CCN(CC)C(=O)[C@H]1CCC2C3CCC4N(c5ccccc5)C(=O)CCC4(C)C3CCC21C` (some centres not stated), 5%.
With `CCN(CC)C(=O)[C@H]1CCC2C3CCC4N(NC)C(=O)CCC4(C)C3CCC21C` (some centres not stated), the inhibition is 24%.
`CC(=O)O[C@H]1CCC2C3CC[C@H]4CC(=O)NCCC4(C)C3CCC21C` (some centres not stated) registered an inhibition of 0%.
For `CCN(CC)C(=O)[C@H]1CC[C@H]2[C@@H]3CC[C@@H]4NC(=O)CC[C@]4(C)[C@H]3CC[C@]12C` the value was 95%; for `CC(C(=O)O)[C@H]1CC[C@H]2[C@@H]3CCC4N(C)C(=O)CC[C@]4(C)[C@H]3CC[C@]12C` (some centres not stated), 96%; for `CC12COC(=O)C=C1CCC1C2CCC2(C)C1CC[C@]2(C)O` (some centres not stated), 8%.
The value for `CCN(CC)C(=O)[C@H]1CC[C@H]2[C@@H]3CC[C@@H]4N(C)C(=O)CC[C@]4(C)[C@H]3CC[C@]12C` was 7%; that for `CC(=O)O[C@H]1CCC2C3CC[C@H]4CN(C(C)=O)CCC4(C)C3CCC21C` (some centres not stated) was 33%; that for `CCNC(=O)[C@H]1CCC2C3CCC4N(C)C(=O)CCC4(C)C3CCC21C` (some centres not stated) was 83%.
For `CC(=O)O[C@H]1CCC2C3CC[C@H]4CNC(=O)CC4(C)C3CCC21C` (some centres not stated) the value was 0%.
Regarding `CC(=O)[C@H]1CCC2C3CCC4N(C)C(=O)CCC4(C)C3CCC21C` (some centres not stated), the inhibition amounted to 100%.
For `CC(=O)N[C@H]1CCC2C3CCC4N(C)C(=O)CCC4(C)C3CCC21C` (some centres not stated) the value was 76%.
For `CCCCCCCCCC[C@H]1CCC2C3CCC4N(C)C(=O)CCC4(C)C3CCC21C` (some centres not stated) the value was 7%; for `CC(=O)[C@H]1CCC2C3CCC4NC(=O)CCC4(C)C3CCC21C` (some centres not stated), 100%; for `CCN(CC)C(=O)[C@H]1CCC2C3CCC4N(C)CCCC4(C)C3CCC21C` (some centres not stated), 44%.
The value for `CN1C(=O)CCC2(C)C3CCC4(C)C(CC[C@@H]4CN)C3CCC12` (some centres not stated) was 80%; that for `CN1C(=O)CC[C@@]2(C)C1CC[C@H]1[C@@H]3CC[C@H](C(=O)O)[C@@]3(C)CC[C@@H]12` (some centres not stated) was 90%; that for `CC(O)[C@H]1CC[C@H]2[C@@H]3CCC4N(C)C(=O)CC[C@]4(C)[C@H]3CC[C@]12C` (some centres not stated) was 100%.
`CCOC(=O)C[C@H]1CC[C@H]2[C@@H]3CC[C@H]4N(C)C(=O)CC[C@]4(C)[C@H]3CC[C@]12C`: the inhibition was 88%.
The value for `COC(=O)[C@H]1CCC2C3CC[C@H]4CC(=O)OCC4(C)C3CCC21C` (some centres not stated) was 0%; that for `CC(=O)O[C@H]1CCC2C3CC[C@H]4CC(=O)NCC4(C)C3CCC21C` (some centres not stated) was 35%; that for `COC(=O)CCC(C)[C@H]1CC[C@H]2[C@@H]3CCC4N(C)C(=O)CC[C@]4(C)[C@H]3CC[C@]12C` (some centres not stated) was 84%.
For `CC(CO)[C@H]1CC[C@H]2[C@@H]3CCC4N(C)C(=O)CC[C@]4(C)[C@H]3CC[C@]12C` (some centres not stated) the value was 100%; for `CC(=O)[C@H]1CC[C@H]2[C@@H]3CC[C@H]4CS(=O)(=O)C[C@]4(C)[C@H]3CC[C@]12C` (stereo in doubt; 42), 13%; for `CCN(CC)C(=O)[C@H]1CCC2C3CCC4N(C)C(=S)CCC4(C)C3CCC21C` (some centres not stated), 50%.
For `CC(=O)N[C@@H]1CC[C@H]2[C@@H]3CCC4N(C)C(=O)CC[C@]4(C)[C@H]3CC[C@]12C` (some centres not stated) the value was 87%.
`CN1C(=O)CC[C@@]2(C)C1CC[C@@H]1[C@@H]2CC[C@@]2(C)[C@H]1CC[C@@]21CCCO1` (some centres not stated) gave an inhibition of 81%.
For `COC(=O)[C@H]1CCC2C3CCC4N(C)C(=O)CCC4(C)C3CCC21C` (some centres not stated) the value was 96%; for `CCN(CC)C(=O)[C@H]1CC[C@H]2[C@@H]3CC[C@H]4N(C)C(=O)CC[C@]4(C)[C@H]3CC[C@]12C`, 99%; for `CC(CCC(=O)O)[C@H]1CC[C@H]2[C@@H]3CCC4N(C)C(=O)CC[C@]4(C)[C@H]3CC[C@]12C` (some centres not stated), 88%.
In turn, `CCN(CC)C(=O)[C@H]1CCC2C3CC[C@H]4N(C)C(=O)[C@H](O)CC4(C)C3CCC21C` (some centres not stated) had an inhibition of 46%.
As to `CN1C(=O)CC[C@@]2(C)C1CC[C@H]1[C@@H]3CC[C@H](O)[C@@]3(C)CC[C@@H]12` (some centres not stated), the inhibition was found to be 72%.
The value for `CCN(CC)C(=O)[C@H]1CC[C@H]2[C@@H]3CC[C@H]4NC(=O)C=C[C@]4(C)[C@H]3CC[C@]12C` was 74%; that for `CCN(CC)C(=O)/C=C1\CC[C@H]2[C@@H]3CCC4N(C)C(=O)CC[C@]4(C)[C@H]3CC[C@]12C` (some centres not stated) was 100%; that for `CC12CCC(=O)NC1CCC1C2CCC2(C)C1CC[C@@H]2O` (some centres not stated) was 57%.
The value for `CCN(CC)C(=O)[C@H]1CCC2C3CC[C@H]4N(C)C(=O)[C@@H](C)CC4(C)C3CCC21C` (some centres not stated) was 99%; that for `CCN(CC)C(=O)[C@H]1CCC2C3CCC4N(C)/C(=N/O)CCC4(C)C3CCC21C` (some centres not stated) was 77%; that for `CCN(CC)C(=O)[C@H]1CCC2C3CCC4N(C)C(=O)/C(=C/O)CC4(C)C3CCC21C` (some centres not stated) was 48%.
The value for `CN1C(=O)CCC2(C)C3CCC4(C)C(CC[C@@H]4C(N)=O)C3CCC12` (some centres not stated) was 91%; that for `CCN1C(=O)CC[C@@]2(C)C1CC[C@@H]1[C@@H]2CC[C@@]2(C)[C@H]1CC[C@@]21CCCO1` (some centres not stated) was 27%.

The record behind these values is ChEMBL document CHEMBL1122544, “Azasteroids as inhibitors of rat prostatic 5 alpha-reductase” (J Med Chem, 1984).
